Screening results from PubChem.
UCH37 inh: blocks the human deubiquitinase UCH37; Q9Y5K5; purified proteasome/UCH37, Ub-AMC cleavage fluorescence; inhibition, % (no concentration beside the values); actives 0.33% (n = 330,000); AID 588478;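 active means mean inhibition over replicate wells above about 20%, limit read from the data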;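 further: 0% = compound-free wells with enzyme and 100% = wells lacking proteasome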
Target sequence (Q9Y5K5 whole entry, looked up): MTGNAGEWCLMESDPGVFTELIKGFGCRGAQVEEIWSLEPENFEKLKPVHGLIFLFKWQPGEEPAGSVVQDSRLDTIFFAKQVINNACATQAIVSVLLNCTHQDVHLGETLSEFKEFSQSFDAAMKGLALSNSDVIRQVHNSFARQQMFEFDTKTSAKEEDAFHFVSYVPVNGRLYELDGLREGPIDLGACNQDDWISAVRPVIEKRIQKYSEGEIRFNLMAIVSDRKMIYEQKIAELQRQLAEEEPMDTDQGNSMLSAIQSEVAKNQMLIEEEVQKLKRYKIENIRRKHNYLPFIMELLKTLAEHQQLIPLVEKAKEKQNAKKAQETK
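System: Proteasome-associated human UCH37 deubiquitinase; Input: 0.15 nM proteasome in added enzyme buffer; Also added: Ub-AMC substrate from 1 µM stock; Incubation: 30 min compound-proteasome preincubation then 25 min substrate reaction, room temperature; Detection: fluorescence, ex 355 nm, em 460 nm; Read-out: % inhibition of Ub-AMC cleavage fluorescence; Benchmarks: no-proteasome and no-compound wells.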
GRIN3A LBD mod: NR3A (human) ligand-binding domain modulation. NR3A LBD differential scanning fluorimetry, Tm shift; 0% = protein alone, 100% = glycine-bound protein. Tm shift relative to glycine control, % at 25 µM. actives 2.5% (n = 340,000);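 active means melting temperature shift of at least 10% of the positive control shift, at one fixed dose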
ATG4B inh: ATG4B (human) cysteine protease inhibition; Q9Y4P1; ATG4B cleavage of LC3-PLA2, NBD-HPC fluorescence, 1 h; inhibition, % at 8.33 µM; actives 0.51% (n = 340,000); AID 504462; in the data active means inhibition above about 40%
SENP1 inh: blocks the human SENP1 SUMO protease catalytic domain; AID 624204; recombinant SENP1 catalytic domain, CyPet-SUMO1-YPet FRET cleavage; Q9P0U3; actives 0.21% (n = 360,000); inhibition, % at 10 µM;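 active means inhibition at least 30% at 10 µM, raw YFP signal under a set limit, fluorescence ratio 0.5 to 1.5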;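 further: 0% = enzyme with DMSO and 100% = no enzyme wells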
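Test system: human SENP1 catalytic domain; medium: Tris pH 8 buffer plus EDTA, NaCl, BME, BSA, NP40, catalase; incubation: 50 min reaction at room temperature; technique: FRET, CFP and YFP emission; controls: no-enzyme low control and enzyme-plus-DMSO high control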
NadD inh: blocks S. aureus nicotinate mononucleotide adenylyltransferase | actives 0.78% (n = 360,000) | purified NadD enzyme, colorimetric absorbance read-out | inhibition, % at 20 µM | AID 602399; in the data active means inhibition above about 26%
PLA2 ctr: PLA2 (human) inhibition in ATG4B counter-screen; inhibition, % at 8.33 µM; purified PLA2, NBD-C6-HPC fluorescence, 45 min; actives 66% (n = 1,600); shares compounds with ATG4B inh; in the data active means inhibition above about 50%
Target sequence (P04054 whole entry, looked up): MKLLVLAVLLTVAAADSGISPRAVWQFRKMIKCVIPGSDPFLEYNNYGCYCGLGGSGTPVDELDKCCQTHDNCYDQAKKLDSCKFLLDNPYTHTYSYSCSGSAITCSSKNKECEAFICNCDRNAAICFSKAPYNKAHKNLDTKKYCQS
An asterisk follows results filed as active. Most compounds without a hit are left out; they make up all but 3.6% or so of the library.

Results for Oc1c(Br)c(Br)c(Br)c(Br)c1Br ?
GRIN3A LBD mod: 32*; ATG4B inh: 60*; SENP1 inh: -1; NadD inh: 8; PLA2 ctr: 62*

How did COC(=O)C1=C(c2ccc(F)cc2OCc2ccccc2)C[C@@H]2CC[C@H]1N2C(=O)NCc1ccccc1Br do in these assays?
UCH37 inh: 2; GRIN3A LBD mod: -1; ATG4B inh: 64*; SENP1 inh: 2; NadD inh: -2; PLA2 ctr: 79*

Results for COc1ccc(-n2c(/C=C/c3ccc(O)c(O)c3)nc3ccccc3c2=O)cc1 ?
UCH37 inh: -19; GRIN3A LBD mod: 7; ATG4B inh: 49*; SENP1 inh: -25; NadD inh: 8; PLA2 ctr: 52*

Results for CCOC(=O)C(O)(c1ccc(N(C)C(=O)c2ccc(Cl)c(Cl)c2)cc1)C(F)(F)F (stereo unspecified) ?
UCH37 inh: 0; GRIN3A LBD mod: -8; ATG4B inh: -2; SENP1 inh: 0; NadD inh: -12

How did O=c1[nH]c(O)c(C=NC2CCCCC2)c(=O)[nH]1 do in these assays?
UCH37 inh: 3; GRIN3A LBD mod: 0; ATG4B inh: 3; SENP1 inh: 2; NadD inh: -3

How did COc1ccc(N2CC(C(=O)Nc3nnc(Cc4ccccc4)s3)CC2=O)cc1 (stereo unspecified) do in these assays?
UCH37 inh: 0; GRIN3A LBD mod: 3; ATG4B inh: -4; SENP1 inh: 0; NadD inh: 3

Results for CC(C)CNC(=O)c1c(N)n(Cc2ccc3c(c2)OCO3)c2nc3ccccc3nc12 ?
UCH37 inh: -225; GRIN3A LBD mod: 22*; ATG4B inh: -9; SENP1 inh: -18; NadD inh: 11

How did CCc1ccc(-c2nn(Cc3ccccc3)cc2C=O)cc1 do in these assays?
UCH37 inh: 0; GRIN3A LBD mod: -1; ATG4B inh: 68*; SENP1 inh: 0; NadD inh: -10; PLA2 ctr: 83*

Results for Cc1onc(-c2c(Cl)cccc2Cl)c1C(N)=NOC(=O)N(C)C ?
UCH37 inh: 1

What do the screens show for `O=C(N/N=C/c1c(O)n(CCC2=CCCCC2)c(=S)[nH]c1=O)c1ccccc1`?
UCH37 inh: -94; GRIN3A LBD mod: 24*; ATG4B inh: 9; SENP1 inh: -28; NadD inh: 19

How did COc1ccc(OC)c(C=NOC(=O)Nc2ccc(Cl)cc2)c1 do in these assays?
UCH37 inh: -29

What do the screens show for `CCCNC(=O)c1c(N)n(Cc2ccc3c(c2)OCO3)c2nc3ccccc3nc12`?
UCH37 inh: -86; GRIN3A LBD mod: 21*; ATG4B inh: 8; SENP1 inh: -32; NadD inh: 10

How did COc1nc(NC(C)C)nc(NC(C)C)n1 do in these assays?
UCH37 inh: 30*; GRIN3A LBD mod: 1; ATG4B inh: -8; SENP1 inh: -1; NadD inh: 3

How did O=[N+]([O-])c1ccc(N2CCCC2)cc1NN=C1CN2CCC1CC2 do in these assays?
UCH37 inh: 22*

How did Cn1c(O)c(C=NC2CCCCC2)c(=O)[nH]c1=S do in these assays?
UCH37 inh: 22*; GRIN3A LBD mod: -2; ATG4B inh: 17; SENP1 inh: 0; NadD inh: -4

Results for Clc1ccc(C(c2ccc(Cl)cc2)n2cc[n+](CC(OCc3ccc(Cl)cc3Cl)c3ccc(Cl)cc3Cl)c2)cc1 (stereo unspecified) ?
UCH37 inh: 10; GRIN3A LBD mod: -14; ATG4B inh: 45*; SENP1 inh: 0; NadD inh: 80*; PLA2 ctr: 90*

Results for O=c1c2ccccc2[se]n1-c1ccccc1 ?
UCH37 inh: 1; GRIN3A LBD mod: 32*; ATG4B inh: 8; SENP1 inh: -1; NadD inh: 6

What do the screens show for `O=c1c2ccccc2nc(-c2ccccc2)n1-c1ccccc1`?
UCH37 inh: -1; GRIN3A LBD mod: 1; ATG4B inh: 7; SENP1 inh: 3; NadD inh: 0

Results for O=C(O)CC1OCC=C2CN3CCC45c6ccccc6NC4C1C2CC35 (stereo unspecified) ?
GRIN3A LBD mod: 6; ATG4B inh: -3; SENP1 inh: 0; NadD inh: -4

What do the screens show for `C[C@]12CCC3C(CCC4=CC(=NOCC(=O)NC(CCC(N)=O)C(=O)O)CC[C@@]43C)C1CCC2O` (stereo partly specified)?
UCH37 inh: 2

Results for Cn1c(O)c(C(=O)c2ccccc2F)c(=O)n(C)c1=O ?
UCH37 inh: 3; GRIN3A LBD mod: 0; ATG4B inh: 0; SENP1 inh: 2; NadD inh: 3

Results for COC(=O)C1=C(c2cc3ccccc3o2)C[C@@H]2CC[C@H]1N2C(=O)N1CCOCC1 ?
UCH37 inh: 27*; GRIN3A LBD mod: 0; ATG4B inh: -6; SENP1 inh: 3; NadD inh: -7

Results for Oc1c(Br)cc(Br)cc1Br ?
UCH37 inh: 0; GRIN3A LBD mod: 3; ATG4B inh: 1; SENP1 inh: 0; NadD inh: 3

How did C=CCn1c(O)c(C=Nc2c(C)n(C)n(-c3ccccc3)c2=O)c(=O)[nH]c1=O do in these assays?
UCH37 inh: 20*; GRIN3A LBD mod: -2; ATG4B inh: -2; SENP1 inh: -7; NadD inh: -4

Results for Oc1ccc(C=NNP(=S)(c2ccccc2)c2ccccc2)c(O)c1O ?
UCH37 inh: 0

Results for C1=C(CCNCc2ccccc2)CCCC1 ?
UCH37 inh: 0; GRIN3A LBD mod: 11*; ATG4B inh: -8; SENP1 inh: -1; NadD inh: -5

Results for O=C(NN=C1CN2CCC1CC2)c1cc2ccccc2cc1O ?
UCH37 inh: -1

Results for NC(N)=N/N=C/c1ccc(N(c2ccccc2)c2ccccc2)cc1 ?
GRIN3A LBD mod: 22*; ATG4B inh: 53*; SENP1 inh: -89; NadD inh: 13; PLA2 ctr: 66*

Results for CCCCc1nc2ccccc2c(=O)n1-c1ccccc1[N+](=O)[O-] ?
UCH37 inh: 24*; GRIN3A LBD mod: 0; ATG4B inh: -3; SENP1 inh: -4; NadD inh: -2

How did COC(=O)C1=C(c2ccc3ccccc3c2)C[C@@H]2CC[C@H]1N2C(=O)N1CCOCC1 do in these assays?
UCH37 inh: 0; GRIN3A LBD mod: 0; ATG4B inh: -7; SENP1 inh: 1; NadD inh: -4

Results for O=c1c2ccccc2nc(/C=C/c2ccccc2F)n1-c1ccccc1O ?
UCH37 inh: 1; GRIN3A LBD mod: -2; ATG4B inh: 62*; SENP1 inh: 2; NadD inh: 1; PLA2 ctr: 70*
